Molecules are shown by their SMILES. Where a SMILES comes first, the peptide text is derived from it.

The nature of data set [1]: Fraction absorbed in human intestine after oral administration compound was measured. The class given is ADME, tissue-based.
Data set [2] in a line: Permeability Coefficient in 2/4/A1 cell model. Type of data set: ADME, cell-based, Homo sapiens.
Data set [3] can be described thus: Permeability Coefficient in hexadecane membranes model. Type of data set: ADME, cell membranes. The conditions noted are these: not told. In a few lines:
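Hexadecane (5% v/v in hexane) was loaded onto 0.4 µm polycarbonate filters, and the hexane was evaporated for ≥1 h at RT. Drug in HBSS/25 mM HEPES pH 7.4 was placed donor side, with pH 7.4 buffer receiver side, at 37°C and 500 rpm stirring. Receiver sampled over 10–120 min.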

Data set [4] can be described thus: Permeability Coefficient in Caco-2 cell culture model. Conditions: human. The class given is ADME, cell-based.

Regarding `O=C(O)c1cc(/N=N/c2ccc(S(=O)(=O)Nc3ccccn3)cc2)ccc1O` [SULFASALAZINE], in data set [1], the Fa is 12%. The results for the Papp (in the data set filed under Homo sapiens; in data set [2]) were 0.028 cm/s · 10E6 and 9.6 ×10⁻⁶ cm/s, respectively.
As for `Cc1cc(=O)n(-c2ccccc2)n1C` [ANTIPYRINE], the Papp came to 11 ×10⁻⁶ cm/s in data set [3] and 250 ×10⁻⁶ cm/s in data set [2].
In the same order, the values of `OC[C@@H](O)[C@@H](O)[C@H](O)[C@H](O)CO` [MANNITOL] are 0.17 ×10⁻⁶ cm/s and 11 ×10⁻⁶ cm/s.
On to `OC[C@H]1O[C@H](OC[C@H]2O[C@H](O[C@]3(CO)O[C@H](CO)[C@@H](O)[C@@H]3O)[C@H](O)[C@@H](O)[C@@H]2O)[C@H](O)[C@@H](O)[C@H]1O` [RAFFINOSE], for which the Papp in data set [3] turned out to be 0.051 ×10⁻⁶ cm/s; in data set [2] it was 5.9 ×10⁻⁶ cm/s. The molecule also gave a Fa in data set [1] of 0%.
As to `CN1CC(=O)NC1=N` [CREATININE], the Papp in data set [3] was determined as 0.12 ×10⁻⁶ cm/s; in data set [4], 1.2 ×10⁻⁶ cm/s; in data set [2], 21 ×10⁻⁶ cm/s. The same molecule showed a Fa in data set [1] of 70%.
On the same counts, the results for `C[C@H]1O[C@@H](O[C@H]2[C@@H](O)C[C@H](O[C@H]3[C@@H](O)C[C@H](O[C@H]4CC[C@@]5(C)[C@H](CC[C@@H]6[C@@H]5C[C@@H](O)[C@]5(C)[C@@H](C7=CC(=O)OC7)CC[C@]65O)C4)O[C@@H]3C)O[C@@H]2C)C[C@H](O)[C@@H]1O` [DIGOXIN] are 0.12 ×10⁻⁶ cm/s, 1.3 ×10⁻⁶ cm/s, 6.7 ×10⁻⁶ cm/s and 81%.
In the same order, the values of `CN(CC(=O)O)C(=O)CN` [GLYCYLSARCOSINE] (HELM PEPTIDE1{G.[Sar]}$$$$V2.0) are 0.25 ×10⁻⁶ cm/s, 0.5 ×10⁻⁶ cm/s, 11 ×10⁻⁶ cm/s and 100%.
In the case of `O=C1c2c(O)ccc(O)c2C(=O)c2c(NCCNCCO)ccc(NCCNCCO)c21` [MITOXANTRONE], the Papp amounted to 0.74 ×10⁻⁶ cm/s in data set [3], 2.3 ×10⁻⁶ cm/s in data set [4] and 7.3 ×10⁻⁶ cm/s in data set [2].
On the same counts, the results for `CN(C)C(=N)N=C(N)N` [METFORMIN] are 0.51 ×10⁻⁶ cm/s, 0.66 ×10⁻⁶ cm/s and 20 ×10⁻⁶ cm/s.
Consider `Cc1ccccc1N1C(=O)c2cc(S(N)(=O)=O)c(Cl)cc2NC1C` (configuration not stated) [METOLAZONE], for which the Papp in data set [3] is 1.1 ×10⁻⁶ cm/s; in data set [4] it was 4.3 ×10⁻⁶ cm/s; in data set [2] it was 14 ×10⁻⁶ cm/s. Also, the Fa in data set [1] came to 64%.
`CC(C)(C)NCC(O)c1cc(O)cc(O)c1` (configuration not stated) [TERBUTALINE]: the Papp in data set [3] was found to be 0.96 ×10⁻⁶ cm/s; in data set [4] it was 0.23 ×10⁻⁶ cm/s; in data set [2], 41 ×10⁻⁶ cm/s. In data set [1], this molecule displayed a Fa of 73%.
With `Nc1nc(O)c2ncn(COC(CO)CO)c2n1` [GANCICLOVIR], the Fa in data set [1] turned out to be 5%.
Regarding `C=CCc1ccccc1OCC(O)CNC(C)C` (configuration not stated) [ALPRENOLOL], the Papp was 160 ×10⁻⁶ cm/s in data set [3] and 290 ×10⁻⁶ cm/s in data set [2].
Take `CC(C)(C)NCC(O)COc1cccc2c1C[C@H](O)[C@H](O)C2` (some centres not stated) [NADOLOL]: the Papp in data set [3] stood at 0.032 ×10⁻⁶ cm/s; in data set [4], 0.28 ×10⁻⁶ cm/s; in data set [2], 14 ×10⁻⁶ cm/s. Further, the Fa in data set [1] was determined as 30%.
`CC(C)NCC(O)COc1cccc2[nH]ccc12` (configuration not stated) [PINDOLOL]: the results for the Papp in data set [3] and in data set [2] were 0.73 ×10⁻⁶ cm/s and 67 ×10⁻⁶ cm/s, respectively.
As for `CN(Cc1cnc2nc(N)nc(N)c2n1)c1ccc(C(=O)NC(CCC(=O)O)C(=O)O)cc1` (single isomer, unassigned) [METHOTREXATE], the figures for the Papp in data set [3], in data set [4] and in data set [2] were 0.02 ×10⁻⁶ cm/s, 0.03 ×10⁻⁶ cm/s and 5.2 ×10⁻⁶ cm/s, respectively. For the same molecule, the Fa in data set [1] was 59%.
As for `OC[C@H]1O[C@@H](O[C@@H]2[C@@H](CO)O[C@](O)(CO)[C@H]2O)[C@H](O)[C@@H](O)[C@H]1O` [LACTULOSE], the figures for the Papp in data set [3] and in data set [2] were 0.081 ×10⁻⁶ cm/s and 8.9 ×10⁻⁶ cm/s, respectively. The Fa in data set [1] was determined as 1%.
Take `Nc1nc2c(ncn2COCCO)c(=O)[nH]1` [ACYCLOVIR]: the Fa in data set [1] was 19%. Besides, the Papp in the data set filed under Homo sapiens came to 0.034 cm/s · 10E6; in data set [4] it was 0.38 ×10⁻⁶ cm/s; in data set [2] it was 8.2 ×10⁻⁶ cm/s.
Consider `O=P(O)(O)C(Cl)(Cl)P(=O)(O)O` [CLODRONIC ACID], for which the Papp in data set [3] was 12 ×10⁻⁶ cm/s; in data set [4], 0.059 ×10⁻⁶ cm/s; in data set [2], 4.5 ×10⁻⁶ cm/s. The Fa in data set [1] came to 3%.
For `COCCc1ccc(OCC(O)CNC(C)C)cc1` (configuration not stated) [METOPROLOL], the figures for the Papp in data set [3] and in data set [2] were 8.6 ×10⁻⁶ cm/s and 190 ×10⁻⁶ cm/s, respectively.
On to `CC(C)[C@H](N)C(=O)OCCOCn1cnc2c(=O)[nH]c(N)nc21` [VALACYCLOVIR], for which the Papp in data set [3] worked out at 0.39 ×10⁻⁶ cm/s; in data set [4] it was 2.3 ×10⁻⁶ cm/s; in data set [2], 35 ×10⁻⁶ cm/s. Further, in data set [1], the Fa was determined as 36%.
On the same counts, the results for `CC(C)NCC(O)COc1cccc2ccccc12` (configuration not stated) [PROPRANOLOL] are 58 ×10⁻⁶ cm/s, 204 ×10⁻⁶ cm/s, 240 ×10⁻⁶ cm/s and 100%.
On to `O=c1[nH]cnc2c1ncn2[C@H]1CC[C@@H](CO)O1` [DIDANOSINE], for which the Papp in data set [3] came out at 0.099 ×10⁻⁶ cm/s; in data set [4], 0.25 ×10⁻⁶ cm/s; in data set [2], 14 ×10⁻⁶ cm/s. For the same molecule, in data set [1], the Fa is 42%.
In the same order, the values of `O=C(O)c1cc(/N=N/c2ccc(O)c(C(=O)O)c2)ccc1O` [OLSALAZINE] are 12 ×10⁻⁶ cm/s, 0.05 ×10⁻⁶ cm/s, 4.5 ×10⁻⁶ cm/s and 3%.
In the same order, the values of `Nc1nc(=O)c2ncn([C@@H]3C[C@H](CO)[C@H]3CO)c2[nH]1` [LOBUCAVIR] are 0.057 ×10⁻⁶ cm/s, 0.88 ×10⁻⁶ cm/s, 14 ×10⁻⁶ cm/s and 50%.
In the same order, the values of `O=C(O)P(=O)(O)O` [FOSCARNET] are 0.36 ×10⁻⁶ cm/s, 0.043 ×10⁻⁶ cm/s, 9.5 ×10⁻⁶ cm/s and 17%.
With `CCN1CCCC1CNC(=O)c1cc(S(N)(=O)=O)ccc1OC` (configuration not stated) [SULPIRIDE], the Fa in data set [1] worked out at 30%. Besides, in data set [2], the Papp stood at 11 ×10⁻⁶ cm/s.
As for `CN/C(=N/CCSCc1nc[nH]c1C)NC#N` [CIMETIDINE], the results for the Papp in data set [3], in data set [4] and in data set [2] were 0.085 ×10⁻⁶ cm/s, 0.67 ×10⁻⁶ cm/s and 39 ×10⁻⁶ cm/s, respectively. Besides, the Fa in data set [1] amounted to 80%.

For the origin of these results see ChEMBL document CHEMBL1145178, “Exploring the role of different drug transport routes in permeability screening” (J Med Chem, 2005).
